Measured values as given in ChEMBL document CHEMBL1153905, “Functionalized 3-benzylidene-indolin-2-ones: inducers of NAD(P)H-quinone oxidoreductase 1 (NQO1) with antiproliferative activity” (Bioorg Med Chem, 2009).

Key:
[1] = test system: HCT-116; assay: Antiproliferative activity against human HCT116 cells after 72 hrs by MTT assay; format: functional, cell-based; settings: HCT-116, 72 h
In short: (§1)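 Cells seeded at 10,000 (MCF7), 4000 (HCT116) or 5000 (CCL186) per well and grown 24 h; MCF7 and CCL186 in EMEM with pyruvate, glutamine, 10% FBS; HCT116 in McCoy's 5A with 10% FBS. Compounds from DMSO stocks (≤1% DMSO final), 72 h exposure; MTT 0.5 mg/ml for 3 h, formazan in DMSO read at 590 nm. IC50 from sigmoidal survival curve, three separate occasions.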

[2] = test system: MCF7; assay: Antiproliferative activity against human MCF7 cells after 72 hrs by MTT assay; format: functional, cell-based; settings: MCF7, 72 h; in short: as §1
[3] = Antiproliferative activity against human CCL186 cells after 72 hrs by MTT assay; format: cell-based; settings: CCL186, 72 h; in short: as §1
[4] = test system: MCF7; assay: Selectivity ratio of IC50 for human CCL186 cells to IC50 for human MCF7 cells
In short: (§2)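 MTT assay. MCF7 and CCL186 cells were grown in EMEM/10% FBS, HCT116 in McCoy's 5A/10% FBS. Seeding was 10,000 (MCF7), 4000 (HCT116) and 5000 (CCL186) cells per well, 24 h. Compound exposure was 72 h, DMSO ≤1% final. MTT 0.5 mg/ml for 3 h, formazan dissolved in DMSO, A590. IC50 came from sigmoidal survival curves, with 3 separate occasions per concentration. Ratio = IC50 CCL186 / IC50 of the cancer line.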

[5] = Selectivity ratio of IC50 for human CCL186 cells to IC50 for human HCT116 cells; format: ADME, cell-based, HCT-116; settings: CCL186 cells and HCT116 cells, read-out: Ratio IC50; in short: as §2
[6] = test system: HCT-116; assay: Cell cycle arrest in human HCT116 cells released from G1 block assessed as accumulation at sub G1 phase at 15 uM after 24 hrs by flow cytometry; format: functional
[7] = test system: HCT-116; assay: Cell cycle arrest in human HCT116 cells released from G2 block assessed as accumulation at sub G1 phase at 15 uM after 24 hrs by flow cytometry; format: functional
[8] = test system: HCT-116; assay: Cell cycle arrest in human HCT116 cells released from G1 block assessed as accumulation at G1 phase at 15 uM after 24 hrs by flow cytometry; format: functional
[9] = test system: HCT-116; assay: Cell cycle arrest in human HCT116 cells released from G2 block assessed as accumulation at G1 phase at 15 uM after 24 hrs by flow cytometry; format: functional
[10] = test system: HCT-116; assay: Cell cycle arrest in human HCT116 cells released from G1 block assessed as accumulation at S phase at 15 uM after 24 hrs by flow cytometry; format: functional
[11] = test system: HCT-116; assay: Cell cycle arrest in human HCT116 cells released from G2 block assessed as accumulation at S phase at 15 uM after 24 hrs by flow cytometry; format: functional
[12] = test system: HCT-116; assay: Cell cycle arrest in human HCT116 cells released from G1 block assessed as accumulation at G2/M phase at 15 uM after 24 hrs by flow cytometry; format: functional
[13] = test system: HCT-116; assay: Cell cycle arrest in human HCT116 cells released from G2 block assessed as accumulation at G2/M phase at 15 uM after 24 hrs by flow cytometry; format: functional
[14] = Cytotoxicity against mouse Hepa-1c1c7 cells after 48 hrs by MTT assay; format: cell-based; settings: hepa-1c1c7, 48 h
In short: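 Murine hepatoma cells in α-MEM with 10% heat- and charcoal-treated fetal calf serum, passages 6–17; MTT read-out as for the cancer lines but with 48 h compound exposure. Highest concentration tested 25 µM. IC50 from survival-versus-concentration curve; mean and SD, n = 3.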

[15] = target: NAD(P)H dehydrogenase [quinone] 1 (Mus musculus) (UniProt Q64669); assay: Induction of NQO1 activity in mouse Hepa-1c1c7 cells assessed as induction ratio at 0.05 uM after 48 hrs by MTT assay relative to control; format: cell-based
Sequence of NAD(P)H dehydrogenase [quinone] 1 (Mus musculus) (Q64669 whole entry): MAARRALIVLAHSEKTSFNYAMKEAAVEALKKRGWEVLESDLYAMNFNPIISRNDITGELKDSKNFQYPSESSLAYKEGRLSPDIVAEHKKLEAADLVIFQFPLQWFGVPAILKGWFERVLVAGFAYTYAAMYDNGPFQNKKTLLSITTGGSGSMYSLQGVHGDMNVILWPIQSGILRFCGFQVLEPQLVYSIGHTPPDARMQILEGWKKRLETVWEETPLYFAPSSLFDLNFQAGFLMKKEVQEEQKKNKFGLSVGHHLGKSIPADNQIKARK
In short: (§3)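 Hepa1c1c7 cells, 10,000 per well, 24 h, were then treated 48 h (DMSO ≤0.5%). Digitonin/EDTA lysates were assayed for menadione-dependent MTT-formazan formation using a G6P/G6PDH NADPH-generating mix with FAD at pH 7.4. The reaction ran 5 min, was stopped with dicoumarol, and read at A590. Degree of induction = (A test − blank)/(A control − blank). Ratios were read off the induction–concentration plot at the EROD test concentration.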

[16] = target: T1, CYP1A1 (Mus musculus, UniProt P00184); assay: Induction of CYP1A1 activity in mouse Hepa-1c1c7 cells assessed as induction ratio at 0.05 uM after 48 hrs by EROD assay relative to control; format: ADME, cell-based
T1 sequence (P00184 whole entry): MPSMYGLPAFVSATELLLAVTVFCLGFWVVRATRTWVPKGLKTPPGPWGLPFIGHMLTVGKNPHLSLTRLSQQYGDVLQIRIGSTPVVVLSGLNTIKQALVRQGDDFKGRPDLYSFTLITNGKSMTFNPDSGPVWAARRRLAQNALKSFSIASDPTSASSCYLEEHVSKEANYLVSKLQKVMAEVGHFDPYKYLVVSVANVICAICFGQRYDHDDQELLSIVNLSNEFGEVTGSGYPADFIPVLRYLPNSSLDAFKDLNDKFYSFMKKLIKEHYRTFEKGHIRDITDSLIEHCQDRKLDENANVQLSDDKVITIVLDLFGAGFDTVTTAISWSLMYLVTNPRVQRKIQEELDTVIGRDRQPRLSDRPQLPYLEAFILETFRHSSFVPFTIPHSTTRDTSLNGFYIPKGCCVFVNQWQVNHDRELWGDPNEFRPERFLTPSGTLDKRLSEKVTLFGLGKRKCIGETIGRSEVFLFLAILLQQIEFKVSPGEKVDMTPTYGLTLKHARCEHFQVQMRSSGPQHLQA
In short: (§4)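 About 10,000 Hepa1c1c7 cells/well cultured 24 h, then compound (0.5% DMSO final) for 48 h, at roughly 4 × the concentration doubling NQO1 activity. After PBS wash, cells given 5 µM 7-ethoxyresorufin plus 2 mM salicylamide, 37 °C, 40 min; resorufin fluorescence ex 530/em 590 nm, corrected for compound fluorescence. Ratio = (treated − blank)/(DMSO control − blank); mean ± SD, n = 3.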

[17] = target: T1, CYP1A1; assay: Induction of CYP1A1 activity in mouse Hepa-1c1c7 cells assessed as induction ratio at 5 nM after 48 hrs by EROD assay relative to control; format: ADME, cell-based
In short: (§5)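 Hepa1c1c7 cells were seeded at 10,000 per well and grown 24 h. They were then exposed 48 h to compound (final DMSO 0.5% v/v) at about 4 × the NQO1 CD. After a PBS wash, cells got 5 µM 7-ethoxyresorufin plus 2 mM salicylamide in medium, 37 °C, 40 min. Resorufin was read at ex 530/em 590 nm, corrected for compound fluorescence. Ratio = (F treated − blank)/(F DMSO control − blank); mean ± SD, n = 3.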

[18] = target: NAD(P)H dehydrogenase [quinone] 1 (Mus musculus) (UniProt Q64669); assay: Induction of NQO1 activity in mouse Hepa-1c1c7 cells assessed as induction ratio at 5 nM after 48 hrs by MTT assay relative to control; format: cell-based; in short: as §3
[19] = Ratio of induction of NQO1 activity to induction of CYP1 activity in mouse Hepa-1c1c7 cells at 5 nM after 48 hrs
[20] = target: T1, CYP1A1; assay: Induction of CYP1A1 activity in mouse Hepa-1c1c7 cells assessed as induction ratio at 0.1 uM after 48 hrs by EROD assay relative to control; format: ADME, cell-based; in short: as §4
[21] = target: NAD(P)H dehydrogenase [quinone] 1 (Mus musculus) (UniProt Q64669); assay: Induction of NQO1 activity in mouse Hepa-1c1c7 cells assessed as induction ratio at 0.1 uM after 48 hrs by MTT assay relative to control; format: cell-based; in short: as §3
[22] = target: NAD(P)H dehydrogenase [quinone] 1 (Mus musculus) (UniProt Q64669); assay: Induction of NQO1 activity in mouse Hepa-1c1c7 cells assessed as induction ratio at 1 uM after 48 hrs by MTT assay relative to control; format: cell-based; in short: as §3
[23] = target: T1, CYP1A1; assay: Induction of CYP1A1 activity in mouse Hepa-1c1c7 cells assessed as induction ratio at 1 uM after 48 hrs by EROD assay relative to control; format: ADME, cell-based; in short: as §4
[24] = target: T1, CYP1A1; assay: Induction of CYP1A1 activity in mouse Hepa-1c1c7 cells assessed as induction ratio at 7.5 uM after 48 hrs by EROD assay relative to control; format: ADME, cell-based; in short: as §5
[25] = target: NAD(P)H dehydrogenase [quinone] 1 (Mus musculus) (UniProt Q64669); assay: Induction of NQO1 activity in mouse Hepa-1c1c7 cells assessed as induction ratio at 7.5 uM after 48 hrs by MTT assay relative to control; format: cell-based; in short: as §3
[26] = target: T1, CYP1A1; assay: Induction of CYP1A1 activity in mouse Hepa-1c1c7 cells assessed as induction ratio at 0.5 uM after 48 hrs by EROD assay relative to control; format: ADME, cell-based; in short: as §4
[27] = target: NAD(P)H dehydrogenase [quinone] 1 (Mus musculus) (UniProt Q64669); assay: Induction of NQO1 activity in mouse Hepa-1c1c7 cells assessed as induction ratio at 0.5 uM after 48 hrs by MTT assay relative to control; format: cell-based; in short: as §3

O=C1Nc2cc(Cl)ccc2/C1=C\c1cccc(C(F)(F)F)c1
IC50 [1]: 3.8 µM | IC50 [2]: 7.5 µM | IC50 [3]: 6.6 µM | Ratio IC50 [4]: 1.7 | selectivity ratio [5]: 0.9 | Activity [6]: 12.39% | Activity [7]: 10.62% | Activity [8]: 65.55% | Activity [9]: 53.47% | Activity [10]: 7.1% | Activity [11]: 8.05% | Activity [12]: 15.13% | Activity [13]: 28.39% | IC50 [14]: 1.1 µM | Ratio [15]: 5.2 | fold induction at 48 h, 0.05 µM [16]: 2.4

O=C1Nc2cc(C(F)(F)F)ccc2/C1=C1\C(=O)Nc2ccc(Cl)cc21
IC50 [14]: 9.8 µM | fold induction at 48 h, 0.005 µM [17]: 3.23 | Ratio [18]: 2.96 | Ratio [19]: 0.92

COc1cccc(/C=C2/C(=O)Nc3cc(Cl)ccc32)c1
fold induction at 48 h, 0.1 µM [20]: 1.51 | IC50 [14]: > 25 µM | Ratio [21]: 2.56

COc1cc(/C=C2/C(=O)Nc3ccccc32)cc(OC)c1OC
Activity [6]: 3.78% | Activity [7]: 4.13% | Activity [8]: 56.85% | Activity [9]: 42.06% | Activity [10]: 21.42% | Activity [11]: 16.84% | Activity [12]: 18.54% | Activity [13]: 36.45% | IC50 [14]: > 25 µM

O=C1Nc2ccccc2/C1=C\c1ccc(C(F)(F)F)cc1
fold induction at 48 h, 0.1 µM [20]: 1.22 | IC50 [14]: 12 µM | Ratio [21]: 2.74

O=C1Nc2cc(C(F)(F)F)ccc2/C1=C1\C(=O)Nc2ccc(F)cc21
IC50 [14]: > 25 µM | fold induction at 48 h, 0.005 µM [17]: 3.72 | Ratio [18]: 3.09 | Ratio [19]: 0.83

COc1ccc2c(c1)NC(=O)/C2=C/c1ccc(OC)c(O)c1
IC50 [1]: 3.7 µM | IC50 [2]: 7.8 µM | IC50 [3]: 11.3 µM | Ratio IC50 [4]: 3.1 | selectivity ratio [5]: 1.4 | Activity [6]: 5.26% | Activity [7]: 15.54% | Activity [8]: 17.49% | Activity [9]: 26.01% | Activity [10]: 21.13% | Activity [11]: 15.36% | Activity [12]: 56.49% | Activity [13]: 43.57% | IC50 [14]: 9.8 µM | Ratio [22]: 4.34 | fold induction at 48 h, 1 µM [23]: 1.05

O=C1Nc2ccccc2/C1=C\c1cccc(Oc2ccccc2)c1
fold induction at 48 h, 7.5 µM [24]: 1.08 | IC50 [1]: 3.7 µM | IC50 [2]: 8.2 µM | IC50 [3]: 12.7 µM | Ratio IC50 [4]: 3.4 | selectivity ratio [5]: 1.5 | Activity [6]: 3.62% | Activity [7]: 2.16% | Activity [8]: 55.93% | Activity [9]: 63.51% | Activity [10]: 21.83% | Activity [11]: 13.1% | Activity [12]: 18.98% | Activity [13]: 21.09% | IC50 [14]: 10.8 µM | Ratio [25]: 3.34

COc1ccc(/C=C2/C(=O)Nc3cc(F)ccc32)cc1O
fold induction at 48 h, 0.5 µM [26]: 2.05 | IC50 [14]: 15.6 µM | Ratio [27]: 4.1

O=C1Nc2ccccc2/C1=C1\C(=O)Nc2cc(F)ccc21
IC50 [14]: > 25 µM | fold induction at 48 h, 0.005 µM [17]: 2.75 | Ratio [18]: 2.56 | Ratio [19]: 0.93

O=C1Nc2ccccc2/C1=C\c1cccc(C(F)(F)F)c1
fold induction at 48 h, 0.1 µM [20]: 1.4 | IC50 [14]: 3.9 µM | Ratio [21]: 3.85

O=C1Nc2ccccc2/C1=C1\C(=O)Nc2ccccc21 [ISOINDIGO]
fold induction at 48 h, 0.1 µM [20]: 1.44 | IC50 [14]: > 25 µM | Ratio [21]: 2.8

O=C1Nc2ccccc2/C1=C1\C(=O)Nc2cc(C(F)(F)F)ccc21
IC50 [14]: > 25 µM | fold induction at 48 h, 0.005 µM [17]: 3.01 | Ratio [18]: 2.99 | Ratio [19]: 0.99

COc1ccc(/C=C2/C(=O)Nc3ccccc32)cc1O
fold induction at 48 h, 0.5 µM [26]: 2.66 | IC50 [14]: 11.9 µM | Ratio [27]: 3.13

O=C1Nc2ccccc2/C1=C1\C(=O)Nc2ccc(Cl)cc21
IC50 [14]: 20.5 µM | fold induction at 48 h, 0.005 µM [17]: 2.31 | Ratio [18]: 2.42 | Ratio [19]: 1.05
